An excerpt weighted towards active compounds, which were near 3% of everything screened.
iPSC survival up = hiPSC single-cell survival enhancement; ATPlite luminescence; 100% = ROCK inhibitor wells, 0% = DMSO; survival enhancement, % at 20 µM; actives 0.044% (n = 360,000); AID 602274; in the data active = survival enhancement above about 18%;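 also: cells exposed to compounds for 16 hours before the ATP read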
MPTP block = blocks calcium-induced mitochondrial swelling. actives 1.4% (n = 360,000). isolated mouse mitochondria, Ca2+ swelling absorbance, 30 min. inhibition, % at 10 µM;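 active = inhibition of 50% or more, scaled per plate between neutral and stimulator controls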;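 also: 0% = DMSO wells given calcium and 100% = 1 mM EGTA wells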
MIN6 prolif = inducers of beta-cell replication in MIN6 cells. AID 2380. actives 0.29% (n = 330,000). proliferation, % at 10 µM. MIN6 cells proliferation, ATPlite luminescence, 48 h; cells starved in 0.2% serum; 100% = growth in 10% serum;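 active = compounds whose signal lies at least 3.5 SD above the mean of all wells on their plate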;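 also: 0% = DMSO-treated cells in low-serum medium and 100% = 10% serum control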
Granule exo inh = blocks lytic granule exocytosis. TALL-104 LAMP-1 surface exposure, flow cytometry; cells stimulated with thapsigargin and PMA. inhibition, % at 10 µM. actives 0.66% (n = 360,000);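 active = inhibition above about 55%, limit read from the data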
UBC13 polyUb = inhibitors of human UBC13 polyubiquitin chain formation. P61088. TR-FRET. inhibition, % at 20 µM. actives 0.47% (n = 330,000). AID 485273; in the data active = inhibition above about 45%, passing the limit was not always enough
Target sequence (P61088 whole entry, looked up): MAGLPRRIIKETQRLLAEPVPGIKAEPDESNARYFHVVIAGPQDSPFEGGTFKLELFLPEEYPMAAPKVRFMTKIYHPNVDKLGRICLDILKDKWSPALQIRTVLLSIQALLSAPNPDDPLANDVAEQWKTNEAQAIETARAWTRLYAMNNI
Apaf1 inhib = human Apaf-1 inhibition. O14727. actives 0.71% (n = 330,000). reconstituted apoptosome caspase-3 activity, DEVD-Rh110 fluorescence. inhibition, % at 20 µM; active = inhibition of at least 40% at 20 µM;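 also: plate controls were DMSO wells for no effect and DEVD-CHO caspase inhibitor wells for full effect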
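Assay system: Apoptosome proteins | Medium: pH 7.5 Hepes buffer with CHAPS, BSA, DTT | Also added: Cytochrome c and DEVD-Rh110 substrate | Times: 30 min plus 50 min, RT | Detection: Rhodamine 110 fluorescence at Ex 480/Em 540 nm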
Rh123 counter = membrane potential counter-screen of mitochondrial pore inhibitors; shares compounds with MPTP block; isolated mitochondria, Rhodamine 123 fluorescence; inhibition, % at 10 µM; actives 78% (n = 5,000); in the data active = inhibition above about 22%;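 also: 0% = DMSO vehicle and 100% = positive control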
MPTP swell DR = MPTP inhibition, dose response swelling confirmation; isolated mitochondria swelling, absorbance; AID 651561; actives 58% (n = 780); IC50, µM; shares compounds with MPTP block; in the data active = IC50 below about 20 µM
MPTP cs DR = active in counter-screen for permeability transition pore inhibitors | shares compounds with MPTP block | actives 49% (n = 780) | isolated mitochondria counterscreen, fluorescence read-out | AID 651564 | IC50, µM; in the data active = IC50 below about 80 µM
* = called active by the depositor; i = inactive; nt = no result given.

SMILES	iPSC survival up	MPTP block	MIN6 prolif	Granule exo inh	UBC13 polyUb	Apaf1 inhib	Rh123 counter	others
O=C(CN(C(=O)c1csnn1)c1ccc(F)cc1)NCc1ccc2c(c1)OCO2	-0.6	-0.8	0.0	-6.4	5.3	2.8	nt
O=C(COC(=O)CC1Sc2ccccc2NC1=O)NCc1ccccc1 (stereo not drawn)	0.1	0.9	-5.1	4.8	-8.4	6.2	nt
COc1ccc(CCc2nnc(CCC(=O)N(C)Cc3ccnc4ccccc34)o2)cc1	-1.7	79.4*	0.0	-5.6	-0.9	-14.2	30.4*
NC(c1csc(NC(=O)Nc2ccc(OC(F)(F)F)cc2)n1)C1CCCCC1 (stereo not drawn)	-6.8	62.5*	nt	12.8	nt	nt	87.8*
Cc1nc2ccc(F)cc2cc1C(=O)Nc1ccc(Cl)c(Cl)c1	0.8	93.4*	nt	-4.8	nt	nt	82.3*
O=C(NCc1ccc(Cl)cc1)C1=Cc2cc(Cl)ccc2OC1	1.1	78.1*	-0.6	-0.5	3.6	0.9	89.3*
O=C(Nc1ccc(Cl)c(Cl)c1)C1=Cc2ccccc2OC1	-1.3	88.6*	-3.3	12.4	-12.0	15.8	91.5*
O=C(CC1SC(N2CCCC2)=NC1=O)Nc1ccc(C(=O)NCc2ccc(F)cc2)cc1 (stereo not drawn)	0.3	0.0	5.4	-0.6	0.1	-15.7	nt
O=C(COc1ccc2ccccc2c1Br)Nc1ccncc1	-0.4	91.9*	-7.1	-10.2	7.0	2.4	81.6*
CC[C@H](C)[C@@H](CN[C@H](CCCCNC)CNC)NCC1CCCC1	-2.2	0.0	3.8	1.3	6.3	21.2	nt
O=C(Nc1ccc(Cl)cc1)Nc1nnc(-c2ccncc2)s1	2.6	79.2*	nt	10.6	nt	nt	23.8*
CCCCn1c(N)c(N(CCOC)C(=O)c2cccc(S(=O)(=O)N(CC)c3ccccc3)c2)c(=O)[nH]c1=O	-0.4	-1.3	-1.9	13.0	-3.1	0.6	nt
C=CC(C)(C)c1c2occc2c(O)c2ccc(=O)oc12	-0.2	73.7*	-3.5	10.2	-31.8	5.5	83.9*
CCCC(=O)Nc1cccc(NC(=O)Cc2ccc(Cl)cc2)c1	-1.5	1.5	nt	14.0	nt	nt	nt
CCC(C)NC(=O)c1cn(CC)c2ccc(S(=O)(=O)N3CCCCCC3)cc2c1=O (stereo not drawn)	-0.5	-0.9	-2.9	15.0	-6.4	17.3	nt
CC(C)(C)C(=O)NC(=S)NNC(=O)c1ccc(-c2ccccc2)cc1	-0.7	93.5*	-5.6	0.6	-15.8	7.2	22.6*
O=C(Nc1ccc(F)c(Cl)c1)NC1CC1	-1.1	5.4	0.9	-16.0	10.0	-8.6	nt
O=C(Nc1ccccc1)Nc1ccc(F)c([N+](=O)[O-])c1	1.5	94.3*	-5.8	0.4	2.5	-5.8	98.7*
O=C(CCCc1ccccc1)NC12CC3CC(CC(C3)C1)C2	1.1	-0.5	-4.7	-2.2	4.4	20.2	nt
C[C@@H]1CN([C@@H](C)CO)C(=O)CCCn2nncc2CO[C@H]1CN(C)S(=O)(=O)c1ccc(Oc2ccccc2)nc1	-2.2	-0.7	nt	-3.7	nt	nt	nt
Oc1c(C=NCc2ccc(F)cc2)[nH]c2ccc(Br)c(Cl)c12	nt	nt	-5.2	nt	-19.5	30.5	nt
Cc1c(CCO)c(=O)[nH]n1S(=O)(=O)c1ccc([N+](=O)[O-])cc1	0.2	-0.1	2.2	-8.4	3.9	2.1	nt
O=C(NNc1ccccc1[N+](=O)[O-])Nc1cccc(Cl)c1	-0.4	83.9*	0.7	2.8	-0.6	-19.0	85.2*
COc1ccc(NC(=O)CCCC(=O)NCCc2ccc(OC)c(OC)c2)cc1	1.0	0.1	-3.1	-5.3	2.1	-1.8	nt
CN(C)c1ccc(NC(=O)Nc2ccc3snnc3c2)cc1	-2.9	1.6	-1.4	-1.0	2.4	12.0	nt
SMILES	iPSC survival up	MPTP block	MIN6 prolif	Granule exo inh	UBC13 polyUb	Apaf1 inhib	Rh123 counter	others
FC(F)(F)c1cccc(NC(=S)NC2CCCC2)c1	-0.6	99.8*	0.0	-1.8	2.2	8.3	83.2*
S=C(NCc1cccnc1)Nc1ccc(Oc2ccc(Cl)cc2)cc1	-0.4	80.1*	-3.8	3.2	-1.7	20.2	66.1*
Cc1ccc(NC(=O)C2(C)CCN2C(=O)Cc2ccc(C(C)(C)C)cc2)cc1C (stereo not drawn)	0.7	2.4	nt	0.0	nt	nt	nt
COc1ccc(C(CNC(=O)C2CC(=O)N(Cc3ccccc3)C2)N2CCOCC2)cc1 (stereo not drawn)	-0.3	-0.7	5.7	5.1	-1.5	-13.5	nt
O=C(N/N=C\c1cc2c(cc1Cl)OCO2)c1cccs1	0.1	-1.6	2.6	-2.2	-1.2	6.6	nt
O=C(c1cc2sccc2n1Cc1ccc(F)cc1)N1CCN(c2nc3ccccc3s2)CC1	-5.1	90.0*	-3.9	4.2	-2.6	21.9	102.9*
COc1ccc(Nc2cc(C)nc(NCc3ccccc3)n2)cc1	-0.5	57.1*	-3.8	4.9	33.9	13.4	46.8*
CCC(NC(=S)NCc1ccc(F)cc1)c1ccc(C(C)C)cc1 (stereo not drawn)	-0.4	78.7*	-7.4	6.4	2.4	12.7	90.6*
c1ccc(Nc2ncnc3sccc23)cc1	-0.7	-1.1	-0.8	10.0	0.8	5.7	nt
CCCn1cc([C@@H]2C[C@H]3CN(Cc4cccc(Cl)c4)C(=O)[C@]34CCCN24)c(C)n1	-0.7	0.7	-0.6	4.0	3.2	1.2	nt
Cc1ccccc1CS(=O)(=O)c1nnc([C@H](CC(C)C)NC(=O)OC(C)(C)C)o1	-1.3	75.0*	-5.5	35.6	3.1	-0.2	-3.1
O=C(CN1CCN(S(=O)(=O)c2ccccc2F)CC1)Nc1ccccc1C(=O)c1ccccc1	-0.7	-1.1	-3.6	-0.2	6.0	12.0	nt
Cc1ccc(C)c(NC(=S)NC(NC(=O)/C=C/c2ccccc2)C(Cl)(Cl)Cl)c1 (stereo not drawn)	0.3	100.3*	-6.1	2.3	-14.8	4.3	64.9*
Nc1nc2ccccc2cc1C(=O)NCc1ccc(-c2ccccc2)cc1	nt	105.8*	nt	3.2	nt	nt	102.9*
CCN1CCN(c2ccc(S(=O)(=O)N3CCOCC3)cc2NC(=O)C(C)Oc2cccc(Cl)c2)CC1 (stereo not drawn)	-0.6	0.5	-4.4	-2.3	-3.6	16.4	nt
CCOC(OCC)c1nc(N)[nH]c(=O)c1CCCCc1ccccc1	-2.3	-1.1	nt	0.2	nt	nt	nt
COc1cc(CNCCO)ccc1OCC(=O)Nc1ccc(Br)cc1	-0.8	59.3*	-1.7	-2.7	6.6	-5.5	-9.9	MPTP swell DR=i;MPTP cs DR=>80
COc1ccc2c(c1)CCC1(C)CC(=O)C(Br)=C21 (stereo not drawn)	1.4	-1.3	nt	2.6	nt	nt	nt
Nc1nc(=S)ss1	4.3	0.1	nt	10.4	nt	nt	nt

Screening results (PubChem)
